Laboratory results as given in ChEMBL document CHEMBL4043244, “Diverse amide analogs of sulindac for cancer treatment and prevention” (Bioorg Med Chem Lett, 2017).

Key:
Type in all cases: functional
[1] = tested on: HT-29; assay: Growth inhibition of human HT-29 cells after 72 hrs by CellTiter-Glo reagent based assay; conditions: HT-29, 72 h
Method in brief: (§1)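 Cancer cell lines (PC3 prostate, HT29 colorectal carcinoma, MDA-MB-231 breast) were screened by quantitative high-throughput screening in whole cells, and CC50 values were derived.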

[2] = tested on: MDA-MB-231; assay: Growth inhibition of human MDA-MB-231 cells after 72 hrs by CellTiter-Glo reagent based assay; conditions: MDA-MB-231, 72 h; method in brief: as §1
[3] = tested on: PC-3; assay: Growth inhibition of human PC3 cells after 72 hrs by CellTiter-Glo reagent based assay; conditions: PC-3, 72 h; method in brief: as §1

Compound	CC50 [1] [µM]	CC50 [2] [µM]	CC50 [3] [µM]
CSc1ccc(/C=C2/C(C)=C(CC(=O)N(C)CCN(C)S(=O)(=O)c3ccccc3)c3cc(F)ccc32)cc1	8.82	> 50	> 50
CSc1ccc(/C=C2/C(C)=C(CC(=O)N(C)CCCN(C)C)c3cc(F)ccc32)cc1	2.18	5.41	6.98
CCN1CCC[C@H]1CNC(=O)CC1=C(C)/C(=C/c2ccc(SC)cc2)c2ccc(F)cc21	1.16	3.72	4.64
CCN(CC)CCNC(=O)CC1=C(C)/C(=C/c2cc(OC)c(OC)c(OC)c2)c2ccc(F)cc21	5.42	12.3	13.9
CSc1ccc(/C=C2/C(C)=C(CC(=O)Nc3ccc(N(C)C)cc3)c3cc(F)ccc32)cc1	> 50	30.6	> 50
CCN(CC)CCNC(=O)CC1=C(C)/C(=C/c2ccc([S+](C)[O-])cc2)c2ccc(F)cc21 (stereo not given)	19.8	> 50	> 50
CCN(CC)CCN(CC)C(=O)CC1=C(C)/C(=C/c2ccc(SC)cc2)c2ccc(F)cc21	1.83	5.22	6.21
CC1=C(CC(=O)N(C)CCN(C)S(=O)(=O)c2ccc3ccccc3c2)c2cc(F)ccc2/C1=C\c1ccc([S+](C)[O-])cc1 (stereo not given)	6.35	32.1	7.52
CC1=C(CC(=O)N2CCN(c3ccncc3)CC2)c2cc(F)ccc2/C1=C\c1ccc([S+](C)[O-])cc1 (stereo not given)	9.2	22.7	21.9
CSc1ccc(/C=C2/C(C)=C(CC(=O)NCc3cccnc3)c3cc(F)ccc32)cc1	4.83	7.36	18.5
CSc1ccc(/C=C2/C(C)=C(CC(=O)NCCN3CCNCC3)c3cc(F)ccc32)cc1	2.98	7.66	6.66
CC1=C(CC(=O)N2CCN(CCCN(C)C)CC2)c2cc(F)ccc2/C1=C\c1ccc([S+](C)[O-])cc1 (stereo not given)	23.8	46.2	> 50
CSc1ccc(/C=C2/C(C)=C(CC(=O)NCc3ccc(N(C)C)cc3)c3cc(F)ccc32)cc1	> 50	> 50	> 50
CCN(CC)CCN(C)C(=O)CC1=C(C)/C(=C/c2ccc(SC)cc2)c2ccc(F)cc21	1.49	3.77	5.65
CCN(CC)CCN(C)C(=O)CC1=C(C)/C(=C/c2ccc([S+](C)[O-])cc2)c2ccc(F)cc21 (stereo not given)	24	> 50	> 50
CCN(CCN(C)C)C(=O)CC1=C(C)/C(=C/c2ccc(SC)cc2)c2ccc(F)cc21	1.36	3.96	5.07
CC1=C(CC(=O)N(C)CCN(C)S(=O)(=O)c2cccc3c(N(C)C)cccc23)c2cc(F)ccc2/C1=C\c1ccc([S+](C)[O-])cc1 (stereo not given)	10.6	> 50	9.2
CSc1ccc(/C=C2/C(C)=C(CC(=O)N(CCCNC(C)C)C(C)C)c3cc(F)ccc32)cc1	2.3	3.92	4.9
CSc1ccc(/C=C2/C(C)=C(CC(=O)NCCN3CCCCC3)c3cc(F)ccc32)cc1	1.65	5.42	5.36
CSc1ccc(/C=C2/C(C)=C(CC(=O)NCc3ccco3)c3cc(F)ccc32)cc1	2.08	3.4	13

Compound	CC50 [1] [µM]	CC50 [2] [µM]	CC50 [3] [µM]
CSc1ccc(/C=C2/C(C)=C(CC(=O)N(C)CCN(C)S(=O)(=O)c3cccc4c(N(C)C)cccc34)c3cc(F)ccc32)cc1	> 50	> 50	> 50
CCN(CC)CCNC(=O)CC1=C(C)/C(=C/c2ccc(SC)cc2)c2ccc(F)cc21	1.54	4.2	5.45
CSc1ccc(/C=C2/C(C)=C(CC(=O)NCCC(C)C)c3cc(F)ccc32)cc1	> 50	> 50	> 50
CCN(CCN(C)C)C(=O)CC1=C(C)/C(=C/c2ccc([S+](C)[O-])cc2)c2ccc(F)cc21 (stereo not given)	18.2	> 50	> 50
CSc1ccc(/C=C2/C(C)=C(CC(=O)N3CCNCC3)c3cc(F)ccc32)cc1	2.47	3.69	6.5
CC1=C(CC(=O)NCc2ccccc2)c2cc(F)ccc2/C1=C\c1ccncc1 [CP-461 FREE BASE]	2.14	3.68	5.71
CSc1ccc(/C=C2/C(C)=C(CC(=O)N(C)CCN(C)S(=O)(=O)c3ccc(C)cc3)c3cc(F)ccc32)cc1	12.9	> 50	> 50
CCNCCCN(CC)C(=O)CC1=C(C)/C(=C/c2ccc(SC)cc2)c2ccc(F)cc21	1.38	3.03	3.92
CCS(=O)(=O)N(C)CCN(C)C(=O)CC1=C(C)/C(=C/c2ccc(SC)cc2)c2ccc(F)cc21	4.2	10.1	14.3
CCS(=O)(=O)N(C)CCN(C)C(=O)CC1=C(C)/C(=C/c2ccc([S+](C)[O-])cc2)c2ccc(F)cc21 (stereo not given)	42.6	> 50	> 50
CSc1ccc(/C=C2/C(C)=C(CC(=O)NCc3cccs3)c3cc(F)ccc32)cc1	2.16	5.66	11
CCNCCCN(CC)C(=O)CC1=C(C)/C(=C/c2ccc([S+](C)[O-])cc2)c2ccc(F)cc21 (stereo not given)	17.5	> 50	> 50
CSc1ccc(/C=C2/C(C)=C(CC(=O)N(C)CCN(C)S(=O)(=O)c3cccc4ccccc34)c3cc(F)ccc32)cc1	16.2	> 50	> 50
CC1=C(CC(=O)NCc2ccccc2)c2cc(F)ccc2/C1=C\c1nc2ccccc2s1	23.6	19.6	> 50
CC1=C(CC(=O)NCCN(C)C)c2cc(F)ccc2/C1=C\c1ccncc1	6.89	18.1	28.9
COc1cc(/C=C2/C(C)=C(CC(=O)NCCN3CCCCC3)c3cc(F)ccc32)cc(OC)c1OC	4.18	10.4	9.62
COC(=O)[C@@H](C)NC(=O)CC1=C(C)/C(=C/c2ccc(SC)cc2)c2ccc(F)cc21	16.2	32	44.2
CC1=C(CC(=O)N(C)CCN(C)S(=O)(=O)c2ccc(C)cc2)c2cc(F)ccc2/C1=C\c1ccc([S+](C)[O-])cc1 (stereo not given)	6.18	17.8	11
CNCCCN(C)C(=O)CC1=C(C)/C(=C/c2ccc([S+](C)[O-])cc2)c2ccc(F)cc21 (stereo not given)	> 50	> 50	> 50
CSc1ccc(/C=C2/C(C)=C(CC(=O)NCCC3CCCN3C)c3cc(F)ccc32)cc1 (stereo not given)	1.41	3.75	4.33

Compound	CC50 [1] [µM]	CC50 [2] [µM]	CC50 [3] [µM]
CC1=C(CC(=O)N2CCC(N3CCCCC3)CC2)c2cc(F)ccc2/C1=C\c1ccc([S+](C)[O-])cc1 (stereo not given)	> 50	> 50	> 50
CC1=C(CC(=O)N2CCC[C@H]2CN2CCCC2)c2cc(F)ccc2/C1=C\c1nc2ccccc2s1	1.58	3.61	4.25
COc1cc(/C=C2/C(C)=C(CC(=O)NCCCN(C)C)c3cc(F)ccc32)cc(OC)c1OC	6.08	10.8	13
CNCCN(C)C(=O)CC1=C(C)/C(=C/c2cc(OC)c(OC)c(OC)c2)c2ccc(F)cc21	8.05	17	23.1
CSc1ccc(/C=C2/C(C)=C(CC(=O)NCCCN(C)C)c3cc(F)ccc32)cc1	2.46	5.18	6.99
CC1=C(CC(=O)NCCN(C)C)c2cc(F)ccc2/C1=C\c1nc2ccccc2s1	1.57	3.63	4.88
CSc1ccc(/C=C2/C(C)=C(CC(=O)NCc3ccncc3)c3cc(F)ccc32)cc1	4.88	6.46	5.83
CCNCCN(CC)C(=O)CC1=C(C)/C(=C/c2ccc([S+](C)[O-])cc2)c2ccc(F)cc21 (stereo not given)	18.2	> 50	> 50
CNCCN(C)C(=O)CC1=C(C)/C(=C/c2ccc(SC)cc2)c2ccc(F)cc21	2.8	5.84	6.75
CCN(CC)CCN(CC)C(=O)CC1=C(C)/C(=C/c2ccc([S+](C)[O-])cc2)c2ccc(F)cc21 (stereo not given)	18.4	> 50	> 50
COC(=O)[C@H](Cc1cnc[nH]1)NC(=O)CC1=C(C)/C(=C/c2ccc(SC)cc2)c2ccc(F)cc21	23	> 50	> 50
CSc1ccc(/C=C2/C(C)=C(CC(=O)NN3CCN(C)CC3)c3cc(F)ccc32)cc1	1.64	4.1	4.45
CC1=C(CC(=O)NCCCN(C)C)c2cc(F)ccc2/C1=C\c1ccc([S+](C)[O-])cc1 (stereo not given)	33.3	> 50	> 50
CNCCCN(C)C(=O)CC1=C(C)/C(=C/c2ccc(SC)cc2)c2ccc(F)cc21	2.9	7.66	7.65
CSc1ccc(/C=C2/C(C)=C(CC(=O)NCc3ccccn3)c3cc(F)ccc32)cc1	10.3	13.7	13.6
CNCCN(C)C(=O)CC1=C(C)/C(=C/c2ccc([S+](C)[O-])cc2)c2ccc(F)cc21 (stereo not given)	34.5	> 50	> 50
COc1cc(/C=C2/C(C)=C(CC(=O)NCCN3CCCC3)c3cc(F)ccc32)cc(OC)c1OC	13.4	41.1	46.5
CC1=C(CC(=O)NCCC(C)C)c2cc(F)ccc2/C1=C\c1nc2ccccc2s1	> 50	24.2	> 50
CC1=C(CC(=O)NCCN2CCCC2)c2cc(F)ccc2/C1=C\c1ccncc1	2.68	7.19	10.2
CC1=C(CC(=O)NCCN(C)C)c2cc(F)ccc2/C1=C\c1ccc(S(C)(=O)=O)cc1	12.7	37.5	> 50
